ChEMBL document CHEMBL5724801, “EUbOPEN Chemogenomics Library - Multiplex” (2024)
Where “and” joins values, the source holds several entries; their conditions need not be identical. Equal entries are not always repeated.

System: Fibroblast
Assay: Multiplex assay against human fibroblast
Assay type: toxicity, cell-based
Procedure, shortened: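 Compound was added to live cells that had been stained at seeding with Hoechst33342, BioTracker Green Microtubule Cytoskeleton Dye, MitoTracker Red and Annexin V Alexa Fluor 680, and imaging followed on a CQ1 microscope at 37°C and 5% CO2. CellPathfinder machine-learning gating divided cells into Hoechst high-intensity objects or normal cells, normal cells into healthy, pyknosed or fragmented nuclei, and pyknosed cells into mitotic or apoptotic. Tubulin, mitochondrial-mass and membrane-permeability phenotypes are per cents of healthy-nucleus cells.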

[1] = 12 h, 1 µM, compound concentration 1 uM
[2] = 12 h, 10 µM, compound concentration 10 uM
[3] = 24 h, 1 µM, compound concentration 1 uM
[4] = 24 h, 10 µM, compound concentration 10 uM
[5] = 48 h, 1 µM, compound concentration 1 uM
[6] = 48 h, 10 µM, compound concentration 10 uM

## C=CC(=O)Nc1cc(Nc2nccc(-n3cc(CN(C)C)c(-c4ccccc4)n3)n2)c(OC)cc1N1CCOCC1 [LAZERTINIB]
[1]
  Population Fragmented Nuclei (%): 17.06% and 10.42%
  Population Healthy Nuclei (%): 39.41% and 72.59%
  Population Hoechst High Intensity Objects (%): 0%
  Population Membrane Permeable-Phenotype (%): 5.97% and 4.26%
  Population Mitochondria Different-Phenotype (%): 13.43% and 12.77%
  Population Mitotic Cells (%): 97.3% and 84.09%
  Population Normal (%): 100%
  Population Pyknosed Nuclei (%): 43.53% and 16.99%
  Population Tubulin-Different-Phenotype (%): 26.87% and 71.81%
  Total Cell Count: 170 and 259
[2]
  Population Apoptotic (%): 18.84% and 24.56%
  Population Fragmented Nuclei (%): 21.15% and 12.73%
  Population Healthy Nuclei (%): 34.62% and 72.47%
  Population Hoechst High Intensity Objects (%): 0%
  Population Membrane Permeable-Phenotype (%): 1.85% and 8.24%
  Population Mitochondria Different-Phenotype (%): 48.15% and 27.24%
  Population Mitotic Cells (%): 81.16% and 75.44%
  Population Normal (%): 100%
  Population Pyknosed Nuclei (%): 44.23% and 14.81%
  Population Tubulin-Different-Phenotype (%): 55.56% and 80.65%
  Total Cell Count: 156 and 385
[3]
  Population Fragmented Nuclei (%): 8.12% and 9.88%
  Population Healthy Nuclei (%): 60.62% and 75.1%
  Population Hoechst High Intensity Objects (%): 0%
  Population Membrane Permeable-Phenotype (%): 6.19% and 3.68%
  Population Mitochondria Different-Phenotype (%): 23.71% and 17.89%
  Population Mitotic Cells (%): 90% and 52.63%
  Population Normal (%): 100%
  Population Pyknosed Nuclei (%): 31.25% and 15.02%
  Population Tubulin-Different-Phenotype (%): 34.02% and 66.32%
  Total Cell Count: 160 and 253
[4]
  Population Apoptotic (%): 52.31% and 34.69%
  Population Healthy Nuclei (%): 37.75% and 81.53%
  Population Hoechst High Intensity Objects (%): 0%
  Population Membrane Permeable-Phenotype (%): 5.26% and 2.72%
  Population Mitochondria Different-Phenotype (%): 43.86% and 34.14%
  Population Mitotic Cells (%): 47.69% and 65.31%
  Population Normal (%): 100%
  Population Tubulin-Different-Phenotype (%): 57.89% and 76.44%
  Total Cell Count: 151 and 406
[5]
  Population Apoptotic (%): 16.67% and 20.83%
  Population Fragmented Nuclei (%): 12.14% and 10.42%
  Population Healthy Nuclei (%): 77.46% and 80.31%
  Population Hoechst High Intensity Objects (%): 0%
  Population Membrane Permeable-Phenotype (%): 0.75% and 1.92%
  Population Mitochondria Different-Phenotype (%): 11.19% and 8.17%
  Population Mitotic Cells (%): 83.33% and 79.17%
  Population Normal (%): 100%
  Population Pyknosed Nuclei (%): 10.4% and 9.27%
  Population Tubulin-Different-Phenotype (%): 27.61% and 62.5%
  Total Cell Count: 173 and 259
[6]
  Population Apoptotic (%): 64.71% and 51.61%
  Population Fragmented Nuclei (%): 24.65% and 10.26%
  Population Healthy Nuclei (%): 51.41% and 82.52%
  Population Hoechst High Intensity Objects (%): 0%
  Population Membrane Permeable-Phenotype (%): 1.37% and 2.82%
  Population Mitotic Cells (%): 35.29% and 48.39%
  Population Normal (%): 100%
  Population Tubulin-Different-Phenotype (%): 49.32% and 60.73%

## COC(=O)c1ccc2c(c1)NC(=O)/C2=C(\Nc1ccc(N(C)C(=O)CN2CCN(C)CC2)cc1)c1ccccc1 [NINTEDANIB]
[1]
  Population Apoptotic (%): 16.28% and 33.33%
  Population Fragmented Nuclei (%): 16.48% and 7.77%
  Population Healthy Nuclei (%): 59.09% and 77.67%
  Population Hoechst High Intensity Objects (%): 0%
  Population Membrane Permeable-Phenotype (%): 6.73% and 3.75%
  Population Mitochondria Different-Phenotype (%): 17.31% and 10%
  Population Mitotic Cells (%): 83.72% and 66.67%
  Population Normal (%): 100%
  Population Pyknosed Nuclei (%): 24.43% and 14.56%
  Population Tubulin-Different-Phenotype (%): 38.46% and 36.88%
  Total Cell Count: 176 and 206
[2]
  Population Apoptotic (%): 40.91% and 35.76%
  Population Fragmented Nuclei (%): 5.54% and 1.86%
  Population Healthy Nuclei (%): 51.47% and 66.87%
  Population Hoechst High Intensity Objects (%): 0.65% and 0%
  Population Membrane Permeable-Phenotype (%): 29.11% and 30.65%
  Population Mitochondria Different-Phenotype (%): 33.54% and 14.24%
  Population Mitotic Cells (%): 59.09% and 64.24%
  Population Normal (%): 99.35% and 100%
  Population Pyknosed Nuclei (%): 43% and 31.26%
  Population Tubulin-Different-Phenotype (%): 51.27% and 85.14%
  Total Cell Count: 309 and 483
[3]
  Population Apoptotic (%): 16.22% and 30%
  Population Fragmented Nuclei (%): 15.92% and 9.59%
  Population Healthy Nuclei (%): 65.67% and 76.71%
  Population Hoechst High Intensity Objects (%): 0%
  Population Membrane Permeable-Phenotype (%): 3.79% and 3.57%
  Population Mitochondria Different-Phenotype (%): 8.33% and 10.71%
  Population Mitotic Cells (%): 83.78% and 70%
  Population Normal (%): 100%
  Population Pyknosed Nuclei (%): 18.41% and 13.7%
  Population Tubulin-Different-Phenotype (%): 31.82% and 40.48%
  Total Cell Count: 201 and 219
[4]
  Population Apoptotic (%): 45.74% and 54.65%
  Population Fragmented Nuclei (%): 5.3% and 6.9%
  Population Healthy Nuclei (%): 59.09% and 71.92%
  Population Hoechst High Intensity Objects (%): 0.75% and 0%
  Population Membrane Permeable-Phenotype (%): 12.18% and 13.36%
  Population Mitochondria Different-Phenotype (%): 45.51% and 32.53%
  Population Mitotic Cells (%): 54.26% and 45.35%
  Population Normal (%): 99.25% and 100%
  Population Pyknosed Nuclei (%): 35.61% and 21.18%
  Population Tubulin-Different-Phenotype (%): 66.67% and 90.75%
  Total Cell Count: 266 and 406
[5]
  Population Apoptotic (%): 21.43% and 45%
  Population Fragmented Nuclei (%): 19.15% and 12.93%
  Population Healthy Nuclei (%): 74.89% and 78.45%
  Population Hoechst High Intensity Objects (%): 0%
  Population Membrane Permeable-Phenotype (%): 0.57% and 1.65%
  Population Mitotic Cells (%): 78.57% and 55%
  Population Normal (%): 100%
  Population Pyknosed Nuclei (%): 5.96% and 8.62%
  Population Tubulin-Different-Phenotype (%): 23.86% and 42.31%
  Total Cell Count: 235 and 232
[6]
  Population Apoptotic (%): 60.29% and 65.38%
  Population Fragmented Nuclei (%): 8.47% and 8.93%
  Population Healthy Nuclei (%): 64.11% and 83.57%
  Population Hoechst High Intensity Objects (%): 0%
  Population Membrane Permeable-Phenotype (%): 9.43% and 8.97%
  Population Mitochondria Different-Phenotype (%): 44.65% and 33.45%
  Population Mitotic Cells (%): 39.71% and 34.62%
  Population Normal (%): 100%
  Population Tubulin-Different-Phenotype (%): 58.49% and 91.72%
  Total Cell Count: 248 and 347
